The structures appear in SMILES notation. Activity calls are given as the source filed them.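 The calls were made as follows, unless noted: active = duplicate-averaged activation above buffer control mean plus 5 SD of those controls; inactive = the rest.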

Test [1] in a line: nonspecific flux increase, KCNQ1-free cells – parental CHO cells, counter-screen for KCNQ1 potentiator project (AID 493006). To be noted: parental CHO-K1 cells, FluxOR thallium flux, at 10 µM; stronger effect = higher value. A digest of the protocol:
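Test system: parental CHO-K1 cells, FluxOR dye-loaded / Probe or stimulus: potassium plus thallium depolarizing stimulus, 5x stock 12.5 mM K2SO4, Tl2SO4 / Timing: overnight 37 °C plating, 90 min dye, 20 min dark compound / Measured by: kinetic thallium-flux fluorescence / Read-out: max-minus-min fluorescence over baseline, percent of buffer-to-R-L3 span / Benchmarks: buffer and R-L3 controls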
(In general: A counterscreen serves to expose hits that act by an unwanted route or on another target.)

Test [2] addresses Potassium voltage-gated channel subfamily KQT member 1 (Homo sapiens) (UniProt P51787). Put plainly: enhancement of KCNQ1 channel thallium flux – FluxOR thallium flux, CHO cells, duplicates, confirmation (AID 493007;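 active = potentiation averaged over duplicate wells exceeding buffer-only control mean by more than 3 SD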;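 as to outcome: cells depolarized by a potassium plus thallium sulfate stimulus after compound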;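 as to potentiation: 0% = buffer-only wells and 100% = R-L3 activator control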). To be noted: KCNQ1 cell line, FluxOR thallium flux fluorescence, at 10 µM; stronger effect = higher value, % of reference activator effect, buffer zero. An outline of the steps:
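Assay system: CHO cells carrying KCNQ1 | Controls: Buffer and R-L3 controls | Schedule: FluxOR dye loading 90 min, compound exposure 20 min, room temperature | Read-out: Baseline-normalized fluorescence change, percent of buffer-to-R-L3 range | Replicates: Each compound tested in duplicate | Technique: Kinetic thallium influx fluorescence with FluxOR dye, 10 s baseline, 110 s post-stimulus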

For test [3], the target named is Potassium voltage-gated channel subfamily KQT member 2 (Rattus norvegicus) (UniProt O88943). Put plainly: KCNQ2 thallium flux enhancement – KCNQ2-CHO-K1 cells, selectivity assay for KCNQ1 potentiator project (AID 493009;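 active = mean duplicate potentiation above the buffer control mean plus 5 SD of buffer wells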;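 also: assay conditions were tuned for KCNQ1 rather than KCNQ2 modulators; signal is max minus min fluorescence divided by baseline after thallium stimulus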). To be noted: FluxOR thallium flux fluorescence, at 10 µM; stronger effect = higher value, scaled: buffer 0, activator control 100.
Potassium voltage-gated channel subfamily KQT member 2 (Rattus norvegicus), sequence (O88943 whole entry, looked up): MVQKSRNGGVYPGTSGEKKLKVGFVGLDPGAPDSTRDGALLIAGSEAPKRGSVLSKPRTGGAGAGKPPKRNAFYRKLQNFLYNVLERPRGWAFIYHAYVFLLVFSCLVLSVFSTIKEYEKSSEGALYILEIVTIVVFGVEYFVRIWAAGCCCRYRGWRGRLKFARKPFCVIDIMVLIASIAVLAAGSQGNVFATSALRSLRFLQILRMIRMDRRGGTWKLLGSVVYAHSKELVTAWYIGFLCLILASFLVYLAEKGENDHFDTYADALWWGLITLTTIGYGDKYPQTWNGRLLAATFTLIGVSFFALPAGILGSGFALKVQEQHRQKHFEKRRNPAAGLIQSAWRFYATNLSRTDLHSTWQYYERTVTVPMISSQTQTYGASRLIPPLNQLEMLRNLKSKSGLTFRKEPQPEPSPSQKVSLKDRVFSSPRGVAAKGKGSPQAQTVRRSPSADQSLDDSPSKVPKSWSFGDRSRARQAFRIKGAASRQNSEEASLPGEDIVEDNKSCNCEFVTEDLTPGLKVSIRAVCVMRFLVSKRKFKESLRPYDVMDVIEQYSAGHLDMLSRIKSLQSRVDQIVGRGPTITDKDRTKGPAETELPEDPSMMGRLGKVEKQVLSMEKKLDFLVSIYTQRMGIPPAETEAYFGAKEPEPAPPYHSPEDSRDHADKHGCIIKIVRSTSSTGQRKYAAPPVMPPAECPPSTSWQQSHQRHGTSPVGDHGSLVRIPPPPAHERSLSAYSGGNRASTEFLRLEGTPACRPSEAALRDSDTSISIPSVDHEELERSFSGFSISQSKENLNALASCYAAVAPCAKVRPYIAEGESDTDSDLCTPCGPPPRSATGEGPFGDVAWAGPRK
The target in test [4] is Potassium voltage-gated channel subfamily KQT member 1 (Homo sapiens) (UniProt P51787). Put plainly: KCNQ1 activators by electrophysiology – IonWorks patch clamp, KCNQ1-CHO cells, orthogonal assay for KCNQ1 potentiator project, confirmation (AID 493184;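 active = current rise at least 3 SD above the untreated control mean in each of two repeat wells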). To be noted: automated patch clamp current, at 10 µM; stronger effect = higher value. A digest of the protocol: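 Material: KCNQ1-expressing CHO cells; doses: 10 µM final, single point; probe or stimulus: voltage step from -90 mV holding to +40 mV, 2,000 ms; signal: automated voltage clamp, amphotericin B perforated patch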
Potassium voltage-gated channel subfamily KQT member 1 (Homo sapiens), sequence (P51787 whole entry, looked up): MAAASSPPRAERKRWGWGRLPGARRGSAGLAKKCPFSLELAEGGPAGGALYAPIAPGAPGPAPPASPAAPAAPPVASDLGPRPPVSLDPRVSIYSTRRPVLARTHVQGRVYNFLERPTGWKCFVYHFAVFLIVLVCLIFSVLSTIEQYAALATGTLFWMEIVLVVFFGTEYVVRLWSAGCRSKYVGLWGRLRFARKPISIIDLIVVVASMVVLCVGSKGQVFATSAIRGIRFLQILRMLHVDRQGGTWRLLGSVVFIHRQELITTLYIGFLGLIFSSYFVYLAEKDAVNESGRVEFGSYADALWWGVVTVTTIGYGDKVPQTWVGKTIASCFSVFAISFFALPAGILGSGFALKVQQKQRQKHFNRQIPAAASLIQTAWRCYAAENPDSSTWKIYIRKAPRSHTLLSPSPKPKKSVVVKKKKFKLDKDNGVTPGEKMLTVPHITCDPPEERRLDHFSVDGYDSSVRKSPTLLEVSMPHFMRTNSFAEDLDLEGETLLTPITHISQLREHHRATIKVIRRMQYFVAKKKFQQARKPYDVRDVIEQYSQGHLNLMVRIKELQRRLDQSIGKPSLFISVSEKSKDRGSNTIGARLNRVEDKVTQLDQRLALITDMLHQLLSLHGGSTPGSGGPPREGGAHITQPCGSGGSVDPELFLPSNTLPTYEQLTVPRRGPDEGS
(Patch clamp records ionic current or voltage across a cell membrane.)

Turning to `CCOc1ccc(C(C#N)N2CCOCC2)cc1OC` (stereo not given), the result in test [1], in test [2], in test [3] and in test [4] was inactive.
Turning to `O=C(Nc1nnc(C2=COCCO2)o1)c1ccc(Br)cc1`, the activation in test [1] is 142% (active). Besides, the potentiation in test [2] was 18% (active); in test [3] it was 169% (active). The result in test [4] was inactive.
`CC(C)COn1c(=S)[nH]c2ccccc2c1=O`: in test [1], the activation was 164% (active). Further, the result in test [2] and in test [4] was inactive. For the same compound, the potentiation in test [3] was 198% (active).
On to `CCCCn1c(=S)[nH]c2ncccc2c1=O`, for which the result in test [1] and in test [4] was inactive. The potentiation is 34.5% (active) in test [2] and 173% (active) in test [3].
Turning to `COc1ccc(NC(=O)C(=O)NNC(=O)c2cccs2)cc1`, the activation in test [1] is 177% (active). In addition, the potentiation in test [2] is 24.5% (active); in test [3], 187% (active). In addition, the outcome in test [4] was inactive.
`O=C(N/N=C1/C(=O)c2cccc3cccc1c23)c1ccc(Cl)cc1`: the activation in test [1] is 145% (active). Further, the potentiation in test [2] was 83.5% (active). Further, the outcome in test [3] and in test [4] was inactive.
On to `CC(=O)Nc1nc2c(F)cccc2s1`, for which the outcome in test [1], in test [2], in test [3] and in test [4] was inactive.
`COc1ccc2[nH]c3c(c2c1)CCNC3C1CC=C(C)CC1` (stereo not given): the result in test [1], in test [2], in test [3] and in test [4] was inactive.
Regarding `COc1cccc(C2=NOC(C(=O)NCc3ccccc3)C2)c1` (stereo not given), the outcome in test [1], in test [2], in test [3] and in test [4] was inactive.
As to `CC(=O)N[C@H]1[C@H](OC2CCCCC2)O[C@H](COC(C)=O)[C@@H](OC(C)=O)[C@@H]1OC(C)=O`, the result in test [1], in test [2], in test [3] and in test [4] was inactive.
In the case of `COC(=O)C1=C(C(=O)OC)[C@@H]2N(C)c3ccccc3[C@@]23C[C@@H](C(=O)OC)N(C(=O)c2ccc(Br)cc2)C3=N1`, the activation in test [1] was 158% (active). Also, the potentiation in test [2] was 104% (active); in test [3], 204% (active). The outcome in test [4] was inactive.
Turning to `NC(N)=N/N=C/c1ccccc1OC(F)F`, the outcome in test [1], in test [2], in test [3] and in test [4] was inactive.
On to `CC1Cc2ccccc2N1C(=S)NC(=O)C1(C)CC1(Cl)Cl` (stereo not given), for which the activation in test [1] is 236% (active). The potentiation was 72.5% (active) in test [2] and 267% (active) in test [3]. The result in test [4] was inactive.
For `Oc1c(N=NC(=S)Nc2ccccc2F)c2ccccc2n1Cc1ccccc1F`, the activation in test [1] is 142% (active). Besides, the potentiation in test [2] is 64% (active); in test [3], 169% (active). Moreover, the result in test [4] was inactive.
For the compound `C/C(=N\Nc1nc2ccccc2[nH]1)c1ccc(Cl)s1`, the outcome in test [1], in test [2] and in test [4] was inactive. For the same compound, the potentiation in test [3] was 156% (active).
Take `CCC(CC)c1nnc(NC(=O)c2cc(C(=O)OC)cc([N+](=O)[O-])c2)s1`: in test [1], the activation is 366% (active). The potentiation in test [2] is 179% (active); in test [3] it was 419% (active). Also, the outcome in test [4] was inactive.
Turning to `CCCOc1ccc(Cc2nc(N)nc(N)n2)cc1`, the outcome in test [1], in test [2], in test [3] and in test [4] was inactive.
In the case of `c1ccc(CCCNc2ncnc3nc[nH]c23)cc1`, the activation in test [1] is 316% (active). The potentiation in test [2] is 78.5% (active); in test [3], 291% (active). For the same compound, the outcome in test [4] was inactive.
Taken in the same sequence, the figures for `O=c1c2cc(Cl)ccc2nc(-c2ccc([N+](=O)[O-])cc2)n1O` were 445% (active), 193% (active), 456% (active) and “inactive”.
In the same order, the values of `S=c1[nH]nc(-c2ccc(Cl)cc2Cl)n1-c1ccc(Cl)cc1` are 154% (active), 43% (active), 167% (active) and “inactive”.
In the same order, the values of `CCc1ccc2nc(NC(=O)c3cc(C)on3)sc2c1` are 157% (active), 55% (active), 151% (active) and “inactive”.
As for `CN1CCN(CC/C=C2/c3ccccc3Sc3ccc(S(=O)(=O)N(C)C)cc32)CC1`, the result in test [1], in test [2], in test [3] and in test [4] was inactive.
On to `COc1ccc(C(=O)CC(=O)C(=O)Nc2ccccc2C(F)(F)F)cc1`, for which the result in test [1] and in test [4] was inactive. Also, the potentiation was 38.5% (active) in test [2] and 147% (active) in test [3].
`Cc1cccc(NC(=O)Nc2ccc(OCc3ccccc3)cc2)n1`: the outcome in test [1], in test [2], in test [3] and in test [4] was inactive.
Turning to `COCCn1cnc2c1c(=O)n(CC#N)c(=O)n2Cc1ccccc1`, the result in test [1], in test [2], in test [3] and in test [4] was inactive.
`CCOC(=O)c1sc2nc(C)nc(SCC(=O)N(C)C3CCS(=O)(=O)C3)c2c1C` (stereo not given): the outcome in test [1] and in test [4] was inactive. The figures for the potentiation in test [2] and in test [3] were 17.5% (active) and 142% (active), respectively.
Regarding `CCOC(=O)c1sc(NC(=O)c2ccc(OC(C)=O)cc2)nc1C`, the result in test [1], in test [2], in test [3] and in test [4] was inactive.
Take `Cc1cc(Cl)c(S(=O)(=O)Nc2ccc3c(c2)OCO3)cc1OCC(N)=O`: the outcome in test [1], in test [2], in test [3] and in test [4] was inactive.
Regarding `COc1ccc(CN(C)CC(=O)Nc2ccc(Cl)cc2C(F)(F)F)c(OC)c1`, the result in test [1], in test [3] and in test [4] was inactive. Moreover, the potentiation in test [2] was 37.5% (active).
With `COc1ccccc1CNC(=O)COC(=O)c1nccnc1N`, the result in test [1], in test [2], in test [3] and in test [4] was inactive.

These data come from PubChem BioAssay.
